FN deposit inh: fibronectin deposition inhibition; AH1F fibroblasts, Alexa488-fibronectin deposition fluorescence, overnight; inhibition, % at 12.6 µM; 350,000 tested, 0.086% active; AID 743247;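 active = mean inhibition across replicates of 30% or more, regardless of how many single replicates reach that level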;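 note: positive control wells lacked labelled fibronectin entirely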
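Measured by – fluorescence 485/525 nm · System – AH1F fibroblast monolayer, labelled fibronectin deposition · Amount – 10000 cells per well · Buffer or medium – serum-reduced DMEM (2% serum) · Doses – single dose, pinned · Also added – fluorescent fibronectin at 24 nM final · Schedule – 1 h cell attachment, overnight exposure to compound and label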
FGF22 binding: binders of recombinant human FGF22 by thermal shift; activity (Tm shift, normalised), % at 9.99 µM; Q9HCT0; SYPRO orange fluorescence; percent of sucrose octasulfate shift, DMSO zero; 340,000 tested, 1.5% active; AID 651658;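 active = mean Tm shift, scaled 0 neutral to 100 positive control, at about 1.3% or above, every replicate too, limit read from the data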
Target sequence (Q9HCT0 whole entry, looked up): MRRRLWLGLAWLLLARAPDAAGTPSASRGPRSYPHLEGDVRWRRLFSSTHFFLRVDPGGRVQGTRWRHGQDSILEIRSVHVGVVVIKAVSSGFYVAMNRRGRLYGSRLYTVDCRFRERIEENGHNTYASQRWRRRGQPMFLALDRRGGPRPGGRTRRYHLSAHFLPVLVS
MLL AF4-AF9 inh: inhibitors of human MLL-AF4/AF9 interaction; P42568; AlphaScreen, biotin-AF4 peptide binding to FLAG-AF9; inhibition, % at 10 µM; 350,000 tested, 0.47% active;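 active = every replicate reaching a set inhibition limit, whatever the replicate mean, cut at about 25% in these data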;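 note: 0% = plate neutral control median and 100% = total signal loss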
ARNT TACC3 PPI: ARNT/TACC3 interaction disruption. inhibition, % at 9.99 µM. AlphaScreen His-ARNT PAS-B/GST-TACC3 binding, luminescence; TACC3 fragment carries E629A point mutation. AID 623870. Q9Y6A5. 390,000 tested, 0.66% active;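 active = mean inhibition of replicates at least 50% and at least half of replicates each reaching 50%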;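 note: 0% = complete ARNT plus TACC3 wells and 100% = ARNT alone without TACC3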
ERp5 inh: blocks human ERp5 reductase activity on insulin; Q15084; ERp5 insulin aggregation, absorbance 650 nm, 90 min; inhibition, % at 9.99 µM; 350,000 tested, 0.05% active; AID 651711;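 active = mean replicate inhibition above about 25%, with every replicate also reaching it, limit read from the data, passing the limit was not always enough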
Target sequence (Q15084 whole entry, looked up): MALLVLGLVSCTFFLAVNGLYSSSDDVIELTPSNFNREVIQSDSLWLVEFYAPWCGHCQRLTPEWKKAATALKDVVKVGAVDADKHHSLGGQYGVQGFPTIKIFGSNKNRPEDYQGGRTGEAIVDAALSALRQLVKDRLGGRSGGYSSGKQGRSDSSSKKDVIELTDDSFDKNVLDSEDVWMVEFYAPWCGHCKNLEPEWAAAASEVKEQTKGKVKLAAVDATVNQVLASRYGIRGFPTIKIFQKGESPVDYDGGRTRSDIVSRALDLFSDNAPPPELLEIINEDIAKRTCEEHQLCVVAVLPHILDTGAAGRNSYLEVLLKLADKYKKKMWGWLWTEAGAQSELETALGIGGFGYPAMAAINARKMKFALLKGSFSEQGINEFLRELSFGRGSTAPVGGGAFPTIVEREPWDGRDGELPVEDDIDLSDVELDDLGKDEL
PDI turbidity: PDI (human) enzyme inhibition. P07237. PDI insulin aggregation turbidity, A650, 90 min. inhibition, % at 10 µM. 350,000 tested, 0.052% active. AID 588391;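 active = mean inhibition across replicates of 30% or more, whatever share of single replicates reach that level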
ARNT Alpha ctr-1: counter-screen for ARNT/TACC3 inhibitors: AlphaScreen artifacts | shares compounds with ARNT TACC3 PPI | His-ARNT PASB-GST AlphaScreen artifact counter-screen, luminescence | 1,200 tested, 50% active | AC50, µM (top dose mostly 68 µM), without a hit: top-dose activity change, negative = signal decrease;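 active = every separate test run was called active for a drop in luminescence, with AC50 within twice the top valid dose, actives reach about 71 µM in these data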
ARNT Alpha ctr-2: AlphaScreen artifact flagged for ARNT-TACC3 inhibitors; shares compounds with ARNT TACC3 PPI; AC50, µM; Dual-tagged His-ARNT PASB-GST AlphaScreen artifact counter-screen; AID 720564; 45 tested, 70% active;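 active = luminescence drop, with half-maximal potency fitted within twice the sample's top valid dose, cut at about 70 µM in these data; inactive = the rest, including signal moving the wrong way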
The depositor's hits bear a star; i = inactive; ? = inconclusive; · = no result given; + = active, no number; [ ] = another dose, or the depositor's remark. Hits are enriched below; roughly 2.1% of the tested compounds scored in any of these assays.

SMILES	FN deposit inh	FGF22 binding	MLL AF4-AF9 inh	ARNT TACC3 PPI	ERp5 inh	PDI turbidity	ARNT Alpha ctr-1	others
C#CCOCCOCCOCCNc1nc(N2CCN(C(=O)[C@H](CCC(=O)O)n3cc([C@@H](N)CCCCN)nn3)CC2)nc(N2CCN(C(=O)[C@H](CCCCN)n3cc([C@@H](N)CC(N)=O)nn3)CC2)n1	-7	0	8	51*	-18	-1	-4%
CC(C)NC(=O)N(C)C[C@H]1Oc2ccc(NC(=O)Nc3ccc(C(F)(F)F)cc3)cc2CC(=O)N([C@H](C)CO)C[C@H]1C	4	-1	3	17	-1	·	·
Cc1ccn2c(Nc3ccccc3C)c(-c3ccccn3)nc2c1	0	0	·	70*	2	4	21µM*
c1ccc(-c2nnc(SCc3nc4ccccc4[nH]3)n2Cc2ccco2)nc1	2	·	·	61*	·	6	-11%
O=C(CN1CCOCC1)N1CC2(C1)[C@H](c1ccccc1)[C@H](CO)N2Cc1cccc(F)c1	-11	0	-3	·	0	·	·
O=C(c1cc(-c2ccccc2)on1)N1CCc2cccnc21	·	·	·	·	·	·	-8%[38 µM]
CCCN(CCC)c1nc(-c2ccccn2)nc2ccccc12	-4	0	-19	60*	0	1	-31%
O=c1cc(N/N=C/c2ccccc2)[nH]c(=O)[nH]1	-6	·	2	20*	2	7	1%
COc1ccc(OC)c(NC(=O)CSc2ccc3nnc(-c4ccccn4)n3n2)c1	3	0	-1	53*	-2	1	-30%
COc1cccc(S(=O)(=O)N[C@H]2CC[C@@H](CC(=O)NCc3ccccc3)O[C@@H]2CO)c1	·	0	0	-3	-2	·	·
OC(CNC1Cc2ccccc2C1)COc1ccc(Cl)cc1 (stereo not given)	8	0	-2	-3	-2	2	·
CC(C)NC(=O)Nc1ccc2c(c1)C(=O)N([C@H](C)CO)C[C@@H](C)[C@H](CN(C)Cc1ccc(C(=O)O)cc1)OCCCC[C@H](C)O2	1	0	-2	-9	-2	·	·
Cc1onc(-c2c(Cl)cccc2Cl)c1C(=O)Nc1ccc(N2CCOCC2)cc1	-9	0	·	+	0	2	-20%
COc1cc(/C=C2\S/C(=N/S(=O)(=O)c3ccccc3)NC2=O)c([N+](=O)[O-])cc1OC	·	·	·	9.7*	·	-5	-25%
Cc1nnc(SCC(=O)Nc2c(Cl)cccc2Cl)[nH]c1=O	2	0	-13	-10	6	-4	·
COc1ccc(NC(=O)Nc2ccc3c(c2)CC(=O)N([C@H](C)CO)C[C@H](C)[C@@H](CN(C)Cc2ccc(Oc4ccccc4)cc2)O3)cc1	·	0	3	55*	0	·	19µM*
CC1CCCCN1C(=O)Nc1cccc(C(F)(F)F)c1 (stereo not given)	6	0	-3	1	3	-6	·
CCOC(=O)Cc1nnc(NC(=O)c2ncn[nH]2)s1	13	·	·	69*	·	-7	-8%
CS(=O)(=O)c1ccccc1-c1nnc(NC(=O)c2ccc3ncsc3c2)o1	·	0	2	50*	-6	-4	-38%
CC(=O)c1ccc2c(c1)C1C=CCC1C(c1ccncc1)N2 (stereo not given)	·	·	·	2	·	-10	·
COCC#Cc1ccc([C@@H]2[C@@H](CO)N3C(=O)CN(C(=O)C4CCCC4)C[C@H]23)cc1	-6	·	-1	·	-1	·	·
O=C(N[C@H]1CC[C@@H](CCn2cc(-c3ccccn3)nn2)O[C@H]1CO)c1ccc(F)cc1	·	-1	-2	60*	0	·	43µM*
Nn1c(SC/C=C/c2ccccc2)nnc1-c1ccccn1	-1	·	·	54*	·	-5	60µM*
COC(=O)C[C@@H]1CC[C@@H](NS(=O)(=O)c2ccc(OC)cc2)[C@H](CO)O1	19	1	-4	58*	?	·	4%[38 µM]
C[C@@H](Nc1nc(-c2ccccn2)nnc1-c1ccccc1)c1ccccc1	·	·	·	·	·	·	2.4µM*
SMILES	FN deposit inh	FGF22 binding	MLL AF4-AF9 inh	ARNT TACC3 PPI	ERp5 inh	PDI turbidity	ARNT Alpha ctr-1	others
O=C(NCCCn1ccnc1)C(=O)NCC(c1ccco1)N1CCN(c2ccccc2)CC1 (stereo not given)	4	0	2	45*	2	2	-13%
Cc1cccnc1Nc1nc(-c2ccccn2)cs1	·	·	·	69*	·	-7	5.3µM*
CS(=O)(=O)N(Cc1ccc(Cl)cc1)c1ccc(C(=O)NCC2CCCO2)cc1 (stereo not given)	3	0	0	1	-1	20	·
O=C(O)C[C@H]1C=C[C@@H](NC(=O)c2ccccc2F)[C@H](CO)O1	13	0	1	0	-3	·	·
Cc1noc(C)c1NC(=O)N(C)C[C@H]1Oc2ccc(NC(=O)CCC(F)(F)F)cc2CC(=O)N([C@H](C)CO)C[C@H]1C	-10	0	-1	-6	-1	·	·
Cc1cc(C)cc(C(=O)N2CC(=O)Nc3ccccc32)c1	·	·	·	5	·	1	·
COc1cccc(-c2ccc(CC[C@H]3O[C@H]4CC[C@H](CO)O[C@H]4C[C@@H]3NC(=O)CN(C)C)cc2)c1	·	·	6	·	·	·	·
O=S(=O)(N[C@H]1CC[C@@H](CCn2cc(-c3ccccn3)nn2)O[C@H]1CO)c1cccc(Cl)c1	4	0	0	70*	-1	·	32µM*
C[N+](C)(CCOc1ccccc1)Cc1ccccc1 (tested in a mixture with another compound)	·	0	-10	-25	4	-2	·
COc1cc(/C=C2\SC(=S)N(NS(=O)(=O)c3ccc(C)cc3)C2=O)ccc1O	11	1	4	8	-6	?	·
COc1ccc(NC(=O)/C(C#N)=C/c2c(C)nn(-c3ccc(F)cc3)c2Cl)cc1OC	3	0	-3	1	-14	11	·
O=C(NC[C@@H]1[C@@H](c2ccccc2)[C@@H](CO)N1Cc1ccccn1)C1CC1	·	0	-2	23	5	·	·
O=C(N[C@@H]1CC[C@@H](CCNC(=O)C2CC2)O[C@@H]1CO)c1ccncc1	·	0	-2	7	-2	·	·
O=C(N[C@@H]1CC[C@H](CCn2cc(-c3ccccn3)nn2)O[C@H]1CO)c1ccc(F)cc1	·	-1	-6	43*	2	·	43µM*
COc1cc(C(=O)Oc2c(OC)cc(C(=S)N3CCOCC3)cc2OC)cc(OC)c1OC	-6	0	5	11	3	0	·
C/C=C/c1ccc2c(c1)O[C@@H](CN(C)Cc1cncnc1)[C@H](C)CN([C@@H](C)CO)S2(=O)=O	-1	0	0	-2	10	·	·
CC(C)(c1ccc(O)c([N+](=O)[O-])c1)c1ccc(O)c([N+](=O)[O-])c1	12	0	0	0	4	3	·

Bioassay records from PubChem.
